Results reported in ChEMBL document CHEMBL1817564, “Recognition of HIV TAR RNA by triazole linked neomycin dimers” (Bioorg Med Chem Lett, 2011).
The source made the active and inactive calls. The rule behind the calls is not given here.

Columns and labels:
Nucleic Acid [1] = assay: Binding affinity to HIV1 TAR RNA assessed as change in melting temperature at HIV1 TAR RNA to compound ratio of 1 at pH 6.8 by UV thermal denaturation assay; type: nucleic-acid assay; conditions: Human immunodeficiency virus 1
Outline: (§1)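 UV melting of HIV-1 TAR RNA (1 µM/strand) with ligand at 1 µM (ratio 1) in 100 mM KCl, 10 mM SC, 0.5 mM EDTA, pH 6.8. Tm taken from first-derivative plots of absorbance versus temperature; ΔTm is relative to RNA alone.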

Nucleic Acid [2] = assay: Inhibition of HIV1 TAR RNA; type: nucleic-acid assay, Human immunodeficiency virus 1
Nucleic Acid [3] = assay: Binding affinity to HIV1 TAR RNA assessed as melting temperature at HIV1 TAR RNA to compound ratio of 1 at pH 6.8 by UV thermal denaturation assay; type: nucleic-acid assay; conditions: Human immunodeficiency virus 1; outline: as §1
Nucleic Acid [4] = assay: Binding affinity to HIV1 TAR RNA at […] up to 3 by CD Spectroscopy; type: nucleic-acid assay; conditions: Human immunodeficiency virus 1
Outline: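 CD titration of HIV TAR RNA with incremental additions of neomycin dimer, covering drug/duplex ratio (rdd) 0 to 3. Read-out is molar ellipticity.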

Nucleic Acid [5] = assay: Binding affinity to HIV1 TAR RNA assessed as melting temperature at compound to TAR RNA ratio of 2 at pH 6.8 by UV thermal denaturation assay; type: nucleic-acid assay; conditions: Human immunodeficiency virus 1
Outline: (§2)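 TAR RNA UV thermal denaturation in 100 mM KCl, 10 mM SC, 0.5 mM EDTA, pH 6.8, with dimer:RNA at 2:1. Tm taken from first-derivative plots.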

Nucleic Acid [6] = assay: Binding affinity to HIV1 TAR RNA assessed as change in melting temperature at compound to TAR RNA ratio of 2 at pH 6.8 by UV thermal denaturation assay; type: nucleic-acid assay; conditions: Human immunodeficiency virus 1; outline: as §2
Nucleic Acid [7] = assay: Binding affinity to HIV1 TAR RNA assessed as melting temperature at compound to TAR RNA ratio of 4 at pH 6.8 by UV thermal denaturation assay; type: nucleic-acid assay; conditions: Human immunodeficiency virus 1
Nucleic Acid [8] = assay: Binding affinity to HIV1 TAR RNA assessed as change in melting temperature at compound to TAR RNA ratio of 4 at pH 6.8 by UV thermal denaturation assay; type: nucleic-acid assay; conditions: Human immunodeficiency virus 1

SMILES	ΔTm (Nucleic Acid [1]) [°C]	Tm (Nucleic Acid [3]) [°C]	other results
NC[C@@H]1O[C@H](O[C@H]2[C@@H](O)[C@H](O[C@@H]3[C@@H](O)[C@H](N)C[C@H](N)[C@H]3O[C@H]3O[C@H](CN)[C@@H](O)[C@H](O)[C@H]3N)O[C@@H]2CO)[C@H](N)[C@@H](O)[C@@H]1O [FRAMYCETIN]	0.2	69.1	IC50 (Nucleic Acid [2]): 0.417 µM; Kd (Nucleic Acid [2]): < 1 µM
NC[C@@H]1O[C@H](O[C@H]2[C@@H](O)[C@H](O[C@@H]3[C@@H](O)[C@H](N)C[C@H](N)[C@H]3O[C@H]3O[C@H](CN)[C@@H](O)[C@H](O)[C@H]3N)O[C@@H]2Cn2cc(Cc3cccc(Cc4cn(C[C@H]5O[C@@H](O[C@@H]6[C@@H](O)[C@H](N)C[C@H](N)[C@H]6O[C@H]6O[C@H](CN)[C@@H](O)[C@H](O)[C@H]6N)[C@H](O)[C@@H]5O[C@H]5O[C@@H](CN)[C@@H](O)[C@H](O)[C@H]5N)nn4)c3)nn2)[C@H](N)[C@@H](O)[C@@H]1O	9.3	78.2	
NC[C@@H]1O[C@H](O[C@H]2[C@@H](O)[C@H](O[C@@H]3[C@@H](O)[C@H](N)C[C@H](N)[C@H]3O[C@H]3O[C@H](CN)[C@@H](O)[C@H](O)[C@H]3N)O[C@@H]2Cn2cc(Cc3ccc(Cc4cn(C[C@H]5O[C@@H](O[C@@H]6[C@@H](O)[C@H](N)C[C@H](N)[C@H]6O[C@H]6O[C@H](CN)[C@@H](O)[C@H](O)[C@H]6N)[C@H](O)[C@@H]5O[C@H]5O[C@@H](CN)[C@@H](O)[C@H](O)[C@H]5N)nn4)cc3)nn2)[C@H](N)[C@@H](O)[C@@H]1O	9.6	78.5	
NC[C@@H]1O[C@H](O[C@H]2[C@@H](O)[C@H](O[C@@H]3[C@@H](O)[C@H](N)C[C@H](N)[C@H]3O[C@H]3O[C@H](CN)[C@@H](O)[C@H](O)[C@H]3N)O[C@@H]2Cn2cc(COCCCCCCCCOCc3cn(C[C@H]4O[C@@H](O[C@@H]5[C@@H](O)[C@H](N)C[C@H](N)[C@H]5O[C@H]5O[C@H](CN)[C@@H](O)[C@H](O)[C@H]5N)[C@H](O)[C@@H]4O[C@H]4O[C@@H](CN)[C@@H](O)[C@H](O)[C@H]4N)nn3)nn2)[C@H](N)[C@@H](O)[C@@H]1O	5.4	74.3	

Continued, in another order:

ΔTm (Nucleic Acid [1]) [°C]	Tm (Nucleic Acid [3]) [°C]	SMILES	other results
8.2	77.1	NC[C@@H]1O[C@H](O[C@H]2[C@@H](O)[C@H](O[C@@H]3[C@@H](O)[C@H](N)C[C@H](N)[C@H]3O[C@H]3O[C@H](CN)[C@@H](O)[C@H](O)[C@H]3N)O[C@@H]2Cn2cc(CCCCc3cn(C[C@H]4O[C@@H](O[C@@H]5[C@@H](O)[C@H](N)C[C@H](N)[C@H]5O[C@H]5O[C@H](CN)[C@@H](O)[C@H](O)[C@H]5N)[C@H](O)[C@@H]4O[C@H]4O[C@@H](CN)[C@@H](O)[C@H](O)[C@H]4N)nn3)nn2)[C@H](N)[C@@H](O)[C@@H]1O	
6.1	74.9	NC[C@@H]1O[C@H](O[C@H]2[C@@H](O)[C@H](O[C@@H]3[C@@H](O)[C@H](N)C[C@H](N)[C@H]3O[C@H]3O[C@H](CN)[C@@H](O)[C@H](O)[C@H]3N)O[C@@H]2Cn2cc(CCCCCCc3cn(C[C@H]4O[C@@H](O[C@@H]5[C@@H](O)[C@H](N)C[C@H](N)[C@H]5O[C@H]5O[C@H](CN)[C@@H](O)[C@H](O)[C@H]5N)[C@H](O)[C@@H]4O[C@H]4O[C@@H](CN)[C@@H](O)[C@H](O)[C@H]4N)nn3)nn2)[C@H](N)[C@@H](O)[C@@H]1O	
3.3	72.1	NC[C@@H]1O[C@H](O[C@H]2[C@@H](O)[C@H](O[C@@H]3[C@@H](O)[C@H](N)C[C@H](N)[C@H]3O[C@H]3O[C@H](CN)[C@@H](O)[C@H](O)[C@H]3N)O[C@@H]2Cn2cc(COCCCCCCCCCCCCOCc3cn(C[C@H]4O[C@@H](O[C@@H]5[C@@H](O)[C@H](N)C[C@H](N)[C@H]5O[C@H]5O[C@H](CN)[C@@H](O)[C@H](O)[C@H]5N)[C@H](O)[C@@H]4O[C@H]4O[C@@H](CN)[C@@H](O)[C@H](O)[C@H]4N)nn3)nn2)[C@H](N)[C@@H](O)[C@@H]1O	
10.2	79.1	NC[C@@H]1O[C@H](O[C@H]2[C@@H](O)[C@H](O[C@@H]3[C@@H](O)[C@H](N)C[C@H](N)[C@H]3O[C@H]3O[C@H](CN)[C@@H](O)[C@H](O)[C@H]3N)O[C@@H]2Cn2cc(COCc3cn(C[C@H]4O[C@@H](O[C@@H]5[C@@H](O)[C@H](N)C[C@H](N)[C@H]5O[C@H]5O[C@H](CN)[C@@H](O)[C@H](O)[C@H]5N)[C@H](O)[C@@H]4O[C@H]4O[C@@H](CN)[C@@H](O)[C@H](O)[C@H]4N)nn3)nn2)[C@H](N)[C@@H](O)[C@@H]1O	Activity (Nucleic Acid [4]): Active
7.6	76.4	C/C(CCc1cn(C[C@H]2O[C@@H](O[C@@H]3[C@@H](O)[C@H](N)C[C@H](N)[C@H]3O[C@H]3O[C@H](CN)[C@@H](O)[C@H](O)[C@H]3N)[C@H](O)[C@@H]2O[C@H]2O[C@@H](CN)[C@@H](O)[C@H](O)[C@H]2N)nn1)=C(/C)CCc1cn(C[C@H]2O[C@@H](O[C@@H]3[C@@H](O)[C@H](N)C[C@H](N)[C@H]3O[C@H]3O[C@H](CN)[C@@H](O)[C@H](O)[C@H]3N)[C@H](O)[C@@H]2O[C@H]2O[C@@H](CN)[C@@H](O)[C@H](O)[C@H]2N)nn1	
9.3	78.2	NC[C@@H]1O[C@H](O[C@H]2[C@@H](O)[C@H](O[C@@H]3[C@@H](O)[C@H](N)C[C@H](N)[C@H]3O[C@H]3O[C@H](CN)[C@@H](O)[C@H](O)[C@H]3N)O[C@@H]2Cn2cc(CCCc3cn(C[C@H]4O[C@@H](O[C@@H]5[C@@H](O)[C@H](N)C[C@H](N)[C@H]5O[C@H]5O[C@H](CN)[C@@H](O)[C@H](O)[C@H]5N)[C@H](O)[C@@H]4O[C@H]4O[C@@H](CN)[C@@H](O)[C@H](O)[C@H]4N)nn3)nn2)[C@H](N)[C@@H](O)[C@@H]1O	Tm (Nucleic Acid [5]): 80.4 °C; ΔTm (Nucleic Acid [6]): 11.5 °C; Tm (Nucleic Acid [7]): 81.3 °C; ΔTm (Nucleic Acid [8]): 12.4 °C
